Screening results as filed in PubChem BioAssay.
An excerpt weighted towards active compounds, which were near 2.9% of everything screened.
Dynein cargo inh: dynein cargo transport inhibition. 3617.4 mouse cells, GR-EGFP nuclear translocation imaging; test concentration mostly 20 µM; stimulated with dexamethasone, 1 µM; hits give low values. z-score, hits read low. actives 0.47% (n = 220,000);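 active = plate z-score of nuclear minus cytoplasmic receptor signal below a set negative limit, without overly bright fluorescence or cell loss, cut at about -3.5 in these data, passing the limit was not always enough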;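 note: z-score of nuclear minus cytoplasmic ring GR-EGFP intensity difference per well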
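Also added: dexamethasone, 1.0 µM final. Medium: tet-free, stripped-serum medium. Detection: fixed, Hoechst-stained cells imaged at 10x for EGFP. Read-out: nuclear-to-cytoplasmic GR-EGFP distribution per well. Times: induction 48 h, compound 1 h, agonist 30 min.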
MEKK2mut PB1 HTS: signal of MEK5 binding to mutant human MEKK2 PB1 domain. bead flow cytometry, Alexa488-MEK5 binding to MEKK2 mutant. percent response, % at 10 µM. actives 0.35% (n = 290,000). AID 1530; in the data active = percent response above about 24%, passing the limit was not always enough
MEKK3 PB1 HTS: MEKK3-MEK5 PB1 interaction, increase or decrease | Q99759 | bead-based flow cytometry, Alexa488-MEK5 binding to MEKK3; actives lie on both sides; 0 = blocked by unlabeled MEK5, 100 = vehicle | binding response (% of control), % at 10 µM | actives 1.4% (n = 290,000);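 active = binding response more than 3 SD above or below the average of its plate-row segment, actives on both sides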;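 note: Alexa488 bead fluorescence after subtracting the streptavidin-only scavenger bead signal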
MEKK2 WT-MEK5: raises or lowers MEK5 binding to wildtype human MEKK2 PB1 domain; Q9Y2U5; bead flow cytometry, Alexa488-MEK5 binding to MEKK2 WT; actives lie on both sides; binding response (% of control), % at 10 µM; actives 1.1% (n = 290,000); in the data active = binding response below about 67% or above about 130%
Beta2AR agonist: agonists of human beta-2 adrenergic receptor inducing internalization. P07550. Am2.2-beta2AR cells, FAP receptor internalization, flow cytometry. response, % (concentration not given with the values). actives 0.43% (n = 340,000);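 active = response above a set limit, near 3 SD of response in nonfluorescent compounds, cut at about 42% in these data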
Target sequence (P07550 whole entry, looked up): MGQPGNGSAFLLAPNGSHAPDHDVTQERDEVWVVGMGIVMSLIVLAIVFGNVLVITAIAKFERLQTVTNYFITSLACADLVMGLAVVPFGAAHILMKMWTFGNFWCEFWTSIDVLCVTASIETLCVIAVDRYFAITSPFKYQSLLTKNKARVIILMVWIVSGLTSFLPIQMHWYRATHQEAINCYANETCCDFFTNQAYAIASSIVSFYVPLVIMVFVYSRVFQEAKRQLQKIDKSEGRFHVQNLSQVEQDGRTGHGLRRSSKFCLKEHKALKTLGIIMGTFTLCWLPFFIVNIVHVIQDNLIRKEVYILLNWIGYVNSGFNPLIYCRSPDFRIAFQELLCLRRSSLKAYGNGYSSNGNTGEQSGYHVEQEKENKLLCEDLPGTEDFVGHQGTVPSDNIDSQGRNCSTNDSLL
ATG4B inh: blocks human ATG4B protease cleavage of LC3 substrate | Q9Y4P1 | ATG4B cleavage of LC3-PLA2, NBD-HPC fluorescence, 1 h | inhibition, % at 8.33 µM | actives 0.51% (n = 340,000); in the data active = inhibition above about 40%
MEKK2wt confirm: raises or lowers MEK5 binding to wildtype human MEKK2, retest | AID 1892 | actives 2.4% (n = 5,900) | binding response (% of control), % at 10 µM | bead flow cytometry, Alexa488-MEK5 binding to MEKK2 WT; actives lie on both sides | shares compounds with MEKK3 PB1 HTS; in the data active = binding response below about 16% or above about 210%; inactive = in between
MEKK2mut confirm: signal of MEK5 binding to mutant human MEKK2, retest; shares compounds with MEKK3 PB1 HTS; bead flow cytometry, Alexa488-MEK5 binding to MEKK2 mutant; percent response, % at 10 µM; actives 2% (n = 5,900); in the data active = percent response mostly above about 71%, no sharp cut-off; inactive = mostly below about 38%;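 note: higher means compound restores mutant binding toward wildtype level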
MEKK3 confirm: MEKK3-MEK5 PB1 inhibition, single concentration confirmation | shares compounds with MEKK3 PB1 HTS | bead flow cytometry, Alexa488-MEK5 binding to MEKK3; hits give low values | binding response (% of control), % at 10 µM | actives 1.8% (n = 5,900);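 active = binding response below 72% of control, or above a set upper limit, though filed actives all read lower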;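 note: 100% = DMSO only wells and 0% = binding blocked by excess unlabeled MEK5; lower values mean stronger disruption of MEK5 binding to MEKK3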
The depositor's hits bear a star; [ ] = dose if it differs, or a comment.

`CCCN(CC(=O)Nc1ccccc1C)C(=O)c1cccc(-n2cnnn2)c1` gave MEKK2mut PB1 HTS 3, MEKK3 PB1 HTS 96, MEKK2 WT-MEK5 105, Beta2AR agonist 4 and ATG4B inh 1.
`CCN(CC)S(=O)(=O)c1ccc(C(=O)/C=C/c2ccc(-c3ccc([N+](=O)[O-])cc3)o2)cc1` gave Dynein cargo inh -2.2, MEKK2mut PB1 HTS -12, MEKK3 PB1 HTS 87, MEKK2 WT-MEK5 37*[inhibitor], Beta2AR agonist 0, ATG4B inh -1, MEKK2wt confirm 65, MEKK2mut confirm -15 and MEKK3 confirm 85.
COc1ccc2ccccc2c1/C=N/NC(=S)Nc1cc(S(=O)(=O)N2CCOCC2)ccc1N1CCOCC1 was read as Dynein cargo inh 0.47, MEKK2mut PB1 HTS 1, MEKK3 PB1 HTS 133*, MEKK2 WT-MEK5 104, Beta2AR agonist 0, ATG4B inh -11, MEKK2wt confirm 93, MEKK2mut confirm -2 and MEKK3 confirm 100.
For COc1ccccc1C(=O)Nc1nc2cc3c(cc2s1)OCCO3 the results were Dynein cargo inh -0.49, MEKK2mut PB1 HTS 7, MEKK3 PB1 HTS 98, MEKK2 WT-MEK5 93, Beta2AR agonist 0 and ATG4B inh -7.
`CC1CCCN(c2nc3c(c(=O)[nH]c(=O)n3C)n2CCSc2nc3ccccc3o2)C1` (stereo not drawn) gave Dynein cargo inh -0.12, MEKK2mut PB1 HTS -13, MEKK3 PB1 HTS 82*[inhibitor], MEKK2 WT-MEK5 101, Beta2AR agonist -22, ATG4B inh 0, MEKK2wt confirm 108, MEKK2mut confirm 10 and MEKK3 confirm 108.
For COc1ccc(NC(=O)CNc2cccc(S(=O)(=O)N3CCCCCC3)c2)c([N+](=O)[O-])c1 the results were Beta2AR agonist 14 and ATG4B inh -57.
COc1ccc(NC(=O)CN(C)C(=O)c2ccc(S(=O)(=O)Nc3ccccc3F)cc2)cc1 was read as Beta2AR agonist 8 and ATG4B inh -3.
Screening CCN(c1ccccc1)S(=O)(=O)c1cccc(C(=O)NCC(c2cccs2)N2CCOCC2)c1 (stereo not drawn) returned Beta2AR agonist -8 and ATG4B inh -9.
Screening Cc1nc(-c2nc(-c3c(C(=O)NN)noc3C)cs2)cs1 returned Dynein cargo inh 1.2, MEKK2mut PB1 HTS 6, MEKK3 PB1 HTS 147*, MEKK2 WT-MEK5 122, Beta2AR agonist -5, ATG4B inh -2, MEKK2wt confirm 109, MEKK2mut confirm 9 and MEKK3 confirm 106.
COc1ccccc1NC(=O)C(CC=C(Cl)Cl)C(C)=O (stereo not drawn) was read as Dynein cargo inh 2.7, MEKK2mut PB1 HTS 2, MEKK3 PB1 HTS 100, MEKK2 WT-MEK5 104, Beta2AR agonist -1 and ATG4B inh -9.
O=C(NCC(=O)N(CC1CCCO1)C(C(=O)NC1CCCCC1)c1cccnc1)c1cccs1 (stereo not drawn) was read as Dynein cargo inh -0.8, MEKK2mut PB1 HTS 3, MEKK3 PB1 HTS 131*, MEKK2 WT-MEK5 123, Beta2AR agonist -38, ATG4B inh -4, MEKK2wt confirm 103, MEKK2mut confirm 6 and MEKK3 confirm 106.
Screening COc1ccc(N=C2SC(C(=O)Nc3ccc(C(=O)O)cc3)CC(=O)N2Cc2cccs2)cc1 (stereo not drawn) returned Dynein cargo inh 0.0005, MEKK2mut PB1 HTS 24, MEKK3 PB1 HTS 131*, MEKK2 WT-MEK5 122, Beta2AR agonist 8, ATG4B inh 8, MEKK2wt confirm 104, MEKK2mut confirm 2 and MEKK3 confirm 107.
CC(=O)OCC1=C(C(=O)O)N2C(=O)C(NC(=O)c3ccc(F)cc3)C2SC1 (stereo not drawn) was read as Dynein cargo inh -0.55, MEKK2mut PB1 HTS 1, MEKK3 PB1 HTS 139*, MEKK2 WT-MEK5 120, Beta2AR agonist 0, ATG4B inh 1, MEKK2wt confirm 107, MEKK2mut confirm 5 and MEKK3 confirm 108.
For COc1ccc(C(CCN2CCOCC2)c2c(OC)cc(OC)c3c(C)cc(=O)oc23)cc1 (stereo not drawn) the results were Dynein cargo inh -0.29, MEKK2mut PB1 HTS 5, MEKK3 PB1 HTS 122, MEKK2 WT-MEK5 151*, Beta2AR agonist -9, ATG4B inh -10, MEKK2wt confirm 111, MEKK2mut confirm 7 and MEKK3 confirm 99.
For CCNC(=O)NC(=O)C(C)On1nnc2ccc(S(=O)(=O)N(CC)CC)cc21 (stereo not drawn) the results were Dynein cargo inh 0.28, MEKK2mut PB1 HTS 1, MEKK3 PB1 HTS 150*, MEKK2 WT-MEK5 106, Beta2AR agonist -4, ATG4B inh -8, MEKK2wt confirm 98, MEKK2mut confirm 2 and MEKK3 confirm 101.
Screening CCOc1cc2c3c(c1)C1(OCCO1)C(=O)N3C(C)(C)CC2C (stereo not drawn) returned Dynein cargo inh 0.0053, MEKK2mut PB1 HTS -4, MEKK3 PB1 HTS 91, MEKK2 WT-MEK5 92, Beta2AR agonist -4 and ATG4B inh -4.
`O=C(NCCCN1CCOCC1)c1ccc2c(=O)n(Cc3ccc(Cl)cc3)c(=S)[nH]c2c1` gave MEKK2mut PB1 HTS 9, MEKK3 PB1 HTS 103, MEKK2 WT-MEK5 121, Beta2AR agonist 12 and ATG4B inh 4.
OC(CNCc1ccco1)Cn1c2ccc(Br)cc2c2cc(Br)ccc21 (stereo not drawn) was read as Dynein cargo inh -0.12, MEKK2mut PB1 HTS 47*, MEKK3 PB1 HTS 111, MEKK2 WT-MEK5 216*, Beta2AR agonist 19, ATG4B inh -6, MEKK2wt confirm 184, MEKK2mut confirm 41 and MEKK3 confirm 98.
Cn1c(=O)oc2cc(S(=O)(=O)N3CCN(c4ccccc4)CC3)ccc21 was read as Dynein cargo inh -1.9, MEKK2mut PB1 HTS 3, MEKK3 PB1 HTS 103, MEKK2 WT-MEK5 108, Beta2AR agonist -148 and ATG4B inh -6.
Screening S=C(NCCc1ccccn1)Nc1cc(Cl)cc(Cl)c1 returned Dynein cargo inh -0.081, MEKK2mut PB1 HTS 5, MEKK3 PB1 HTS 101, MEKK2 WT-MEK5 100, Beta2AR agonist 5 and ATG4B inh 2.
